Data set [1] can be described thus: Cytotoxicity against human NCI-H1975 cells assessed as decrease in cell viability after 72 hrs by MTT assay. Type of data set: functional, cell-based. The conditions noted are these: NCI-H1975, 72 h. An outline of the steps: (§1)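 Cells kept in RPMI 1640 with 10% FBS at 37 °C, 5% CO2, passaged every 2-3 days; seeded at 5,000-7,000 cells/well and left 24 h. Compounds dissolved in 1% DMSO, diluted in fresh medium to 1, 4, 16 and 32 µM, added in sextuplicate; 72 h exposure. MTT added for 3-4 h, medium removed, DMSO added for 15 min at 37 °C, OD read at 540 nm.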
(In general: Formazan colour is commonly taken as a measure of viable cells.)

Data set [2] can be described thus: Cytotoxicity against human NCI-H460 cells assessed as decrease in cell viability after 72 hrs by MTT assay. Type of data set: functional, cell-based. The conditions noted are these: NCI-H460, 72 h. An outline of the steps: as §1
The nature of data set [3]: Cytotoxicity against human HCC827 cells assessed as decrease in cell viability after 72 hrs by MTT assay. The conditions noted are these: HCC827, 72 h. It is filed as functional, cell-based. An outline of the steps:
as §1

The nature of data set [4]: Cytotoxicity against human A549 cells assessed as decrease in cell viability after 72 hrs by MTT assay. It is filed as functional, cell-based. The conditions noted are these: A549, 72 h. An outline of the steps: as §1
Data set [5] can be described thus: Aqueous solubility of the compound. It is filed as physicochemical.
A short description of data set [6]: Growth inhibition of human NCI-H522 cells after 48 hrs by SRB assay. Type of data set: functional. The conditions noted are these: NCI-H522, 48 h; for CC50: read-out: LC50 (the source's name). On the technique in general: The SRB assay estimates cell density from bound dye.
The nature of data set [7]: Cytotoxicity against human A549 cells assessed as cell growth at 10 uM after 48 hrs by SRB assay relative to control. Type of data set: functional. The conditions noted are these: A549, 48 h, read-out: Activity.
Data set [8] in a line: Cytotoxicity against human HOP62 cells assessed as cell growth at 10 uM after 48 hrs by SRB assay relative to control. The conditions noted are these: HOP-62, 48 h, read-out: Activity. It is filed as functional.
Data set [9] can be described thus: Cytotoxicity against human NCI-H322M cells assessed as cell growth at 10 uM after 48 hrs by SRB assay relative to control. The conditions noted are these: read-out: Activity. Type of data set: functional.
A short description of data set [10]: Growth inhibition of human HOP62 cells after 48 hrs by SRB assay. The conditions noted are these: HOP-62, 48 h; for CC50: read-out: LC50 (the source's name). Type of data set: functional.
A short description of data set [11]: Growth inhibition of human A549 cells after 48 hrs by SRB assay. Type of data set: functional. The conditions noted are these: A549, 48 h.
Data set [12] can be described thus: Growth inhibition of human EKVX cells after 48 hrs by SRB assay. It is filed as functional.
Data set [13] can be described thus: Cytotoxicity against human HOP92 cells assessed as cell growth at 10 uM after 48 hrs by SRB assay relative to control. Type of data set: functional. The conditions noted are these: HOP-92, 48 h, read-out: Activity.
The nature of data set [14]: Cytotoxicity against human NCI-H23 cells assessed as cell growth at 10 uM after 48 hrs by SRB assay relative to control. It is filed as functional. The conditions noted are these: NCI-H23, 48 h, read-out: Activity.
Data set [15] in a line: Cytotoxicity against human EKVX cells assessed as cell growth at 10 uM after 48 hrs by SRB assay relative to control. The conditions noted are these: read-out: Activity. Type of data set: functional.
Data set [16] is described as follows: Growth inhibition of human NCI-H23 cells after 48 hrs by SRB assay. The conditions noted are these: NCI-H23, 48 h. Type of data set: functional.
Data set [17] can be described thus: Growth inhibition of human HOP92 cells after 48 hrs by SRB assay. Type of data set: functional. The conditions noted are these: HOP-92, 48 h.
Data set [18] in a line: Growth inhibition of human NCI-H226 cells after 48 hrs by SRB assay. It is filed as functional. The conditions noted are these: NCI-H226, 48 h.
Data set [19] in a line: Growth inhibition of human NCI-H460 cells after 48 hrs by SRB assay. Type of data set: functional. The conditions noted are these: NCI-H460, 48 h.
A short description of data set [20]: Cytotoxicity against human NCI-H226 cells assessed as cell growth at 10 uM after 48 hrs by SRB assay relative to control. It is filed as functional. The conditions noted are these: NCI-H226, 48 h, read-out: Activity.
The nature of data set [21]: Growth inhibition of human NCI-H322M cells after 48 hrs by SRB assay. Type of data set: functional. The conditions noted are these: for CC50: read-out: LC50 (the source's name).
Data set [22] in a line: Cytotoxicity against human NCI-H460 cells assessed as cell growth at 10 uM after 48 hrs by SRB assay relative to control. Type of data set: functional. The conditions noted are these: NCI-H460, 48 h, read-out: Activity.

In general, IC50 refers to the concentration needed to halve the response being measured. One may read the solubility as how much of the substance goes into solution per volume. As a reminder, the GI50 is the concentration that inhibits growth by half. A word on the TGI: it is the concentration at which net growth stops. A high value points to less potent growth arrest. Broadly, the LC50 is the concentration lethal to half of the exposed cells or organisms. Read a low LC50 as greater toxicity.

With `COC(=O)Cc1n(Cc2ccc3ccccc3c2)c2ccccc2[n+]1Cc1ccc2ccccc2c1.[Br-]`, the IC50 came out at 6 µM in data set [1], 7 µM in [2], 8 µM in data set [3] and 8 µM in data set [4]. The solubility in [5] was under 500 µg/mL.

Take `Cc1cc2c(cc1C)[n+](Cc1ccc3ccccc3n1)cn2Cc1ccc2ccccc2n1.[Cl-]`: the GI50 in data set [6] was determined as 0.704 µM; in data set [10], 1.27 µM; in [11] it was 2.83 µM; in data set [12] it was 2.29 µM; in data set [16], 0.736 µM; in data set [17], 0.484 µM. Also, the GI50 in data set [18] came to 1.59 µM; in data set [19], 0.63 µM; in [21], 1.37 µM. In addition, the TGI in data set [6] was 2.47 µM; in data set [10], 3.13 µM; in data set [11] it was 13 µM; in [12], 11.1 µM; in data set [16] it was 3.53 µM; in data set [17] it was 2 µM. For the same molecule, the TGI in data set [18] stood at 4.01 µM; in [19], 2.21 µM; in [21], 8.62 µM. Further, the CC50 was determined as 6.89 µM in [6], 7.72 µM in data set [10] and 30.5 µM in data set [21]. The IC50 was under 1 µM in data set [1], 2 µM in data set [2], 3 µM in [3] and 4 µM in [4]. Besides, the growth at 10 µM in [7] is 30.4%; in data set [8] it was 4.38%; in [9] it was 36%; in [13], -27.3%; in data set [14] it was 1.58%; in [15], 39.6%. For the same molecule, the growth at 10 µM stood at 9.61% in [20] and 0.34% in data set [22]. Besides, the LC50 in data set [11] was 63.5 µM; in data set [12], 66 µM; in data set [16] it was 29.6 µM; in [17], 5.22 µM; in [18] it was over 100 µM; in [19], 6.2 µM. Besides, the solubility in data set [5] is 1400 µg/mL.

On to `COCCOCCOCc1n(Cc2ccc3ccccc3c2)c2cc(C)c(C)cc2[n+]1Cc1ccc2ccccc2c1.[Br-]`, for which the IC50 in [1] is under 1 µM; in data set [2], under 1 µM; in [3], 2 µM; in data set [4] it was 2 µM. The solubility in data set [5] was 1000 µg/mL.

With `Cl.O=C(O)c1ccc2c(c1)n(Cc1ccc3ccccc3c1)c[n+]2Cc1ccc2ccccc2c1.[Br-]`, the IC50 was 23 µM in data set [1], 16 µM in data set [2], over 30 µM in [3] and 12 µM in data set [4]. In [5], this molecule gave a solubility of under 500 µg/mL.

`Cc1cc2c(cc1C)[n+](Cc1ccc3ccccc3c1)cn2Cc1ccc2ccccc2c1.[Br-]`: the GI50 in data set [6] came to 1.25 µM; in [10], 1.03 µM; in data set [11] it was 1.42 µM; in data set [12] it was 1.37 µM; in data set [16] it was 0.872 µM; in data set [17], 0.587 µM. Besides, the GI50 amounted to 1.39 µM in [18], 0.662 µM in data set [19] and 1.14 µM in [21]. The TGI in data set [6] was 2.99 µM; in data set [10] it was 2.47 µM; in data set [11], 2.95 µM; in [12] it was 2.88 µM; in data set [16] it was 2.28 µM; in [17] it was 2.53 µM. Further, the TGI stood at 3.42 µM in data set [18] and 2.42 µM in data set [21]. For the same molecule, the IC50 in data set [1] turned out to be 2 µM; in [2], 2 µM; in [3], 2 µM; in [4], 3 µM. The growth at 10 µM was -71.3% in [7]; -73% in data set [8]; -8.28% in data set [9]; -80.8% in data set [13]; -71.8% in [14]; -64.3% in data set [15]. The growth at 10 µM in data set [20] was -25.5%; in data set [22], -76.8%. Moreover, the solubility in data set [5] is under 500 µg/mL.

On to `OCCCc1n(Cc2ccc3ccccc3c2)c2ccccc2[n+]1Cc1ccc2ccccc2c1.[Br-]`, for which the GI50 was found to be 1.05 µM in data set [6]; 2.32 µM in [10]; 6.97 µM in data set [11]; 3.68 µM in [12]; 1.65 µM in data set [16]; 0.566 µM in data set [17]. The GI50 in [18] came to 2.23 µM; in [19], 2.43 µM; in data set [21] it was 2.15 µM. The TGI in data set [6] came to 3.95 µM; in data set [10], 11.6 µM; in data set [11] it was 31.4 µM; in [12] it was 19.4 µM; in data set [16], 8.17 µM; in data set [17], 3.1 µM. For the same molecule, the TGI in data set [18] was 10.5 µM; in data set [19], 9.57 µM; in [21], 9.1 µM. Further, the CC50 in data set [6] was determined as 84.4 µM; in [10], 82.7 µM; in [21], 31.7 µM. Further, the IC50 in data set [1] was found to be 4 µM; in data set [2], 4 µM; in [3], 6 µM; in data set [4] it was 10 µM. Also, the growth at 10 µM is 68.4% in data set [7]; 37.5% in [8]; 49.9% in data set [9]; -24.3% in [13]; 19% in data set [14]; 47.6% in [15]. The growth at 10 µM was determined as 48.5% in [20] and 18.4% in data set [22]. Moreover, the 50% lethal concentration (LC50) is over 100 µM in data set [11]; 70.6 µM in data set [12]; 56.8 µM in [16]; 69.1 µM in [17]; 99.6 µM in data set [18]; 80.3 µM in data set [19]. Further, in data set [5], the solubility is under 500 µg/mL.

As to `O=C(O)c1cc2c(cc1C(=O)O)[n+](Cc1ccc3ccccc3c1)cn2Cc1ccc2ccccc2c1.[Cl-]`, the IC50 in data set [1], in data set [2], in [3] and in [4] was over 30 µM throughout. Moreover, the solubility in data set [5] is under 500 µg/mL.

Take `O=C(O)CCc1n(Cc2ccc3ccccc3c2)c2ccccc2[n+]1Cc1ccc2ccccc2c1.[Cl-]`: the IC50 in [1], in [2], in [3] and in [4] was over 30 µM each time. Also, the solubility in [5] was under 500 µg/mL.

Consider `COc1ccc2c(c1)n(Cc1ccc3ccccc3c1)c[n+]2Cc1ccc2ccccc2c1.[Br-]`, for which the IC50 in data set [1] was 2 µM; in data set [2], 4 µM; in data set [3] it was 4 µM; in [4] it was 6 µM. In data set [5], this molecule returned a solubility of under 500 µg/mL.

In the case of `O=C(OCc1ccc2ccccc2c1)c1ccc2c(c1)n(Cc1ccc3ccccc3c1)c[n+]2Cc1ccc2ccccc2c1.[Br-]`, the IC50 in data set [1] amounted to 4 µM; in [2], 4 µM; in data set [3], 7 µM; in [4], 7 µM. This molecule also yielded a solubility in data set [5] of under 500 µg/mL.

Take `OCCCc1n(Cc2ccc3ccccc3n2)c2ccccc2[n+]1Cc1ccc2ccccc2c1.[Br-]`: the IC50 in data set [1] was 3 µM; in data set [2] it was 4 µM; in data set [3] it was 11 µM; in data set [4], 12 µM. The molecule further displayed a solubility in [5] of under 500 µg/mL.

Values taken from ChEMBL document CHEMBL3868630, “Synthesis, anti-proliferative activity, SAR study, and preliminary in vivo toxicity study of substituted N,N'-bis(arylmethyl)benzimidazolium salts against a panel of non-small cell lung cancer cell lines” (Bioorg Med Chem, 2017).
